Laboratory results published in ChEMBL document CHEMBL2429829, “Inhibitors of the aminoglycoside 6'-N-acetyltransferase type Ib [AAC(6')-Ib] identified by in silico molecular docking” (Bioorg Med Chem Lett, 2013).

Test: Inhibition of aminoglycoside 6'-N-acetyltransferase Ib (unknown origin)-mediated acetylation expressed in Escherichia coli using kanamycin A and acetyl CoA as substrate at 100 uM preincubated for 10 mins followed by enzyme addition by spectrophotometric analysis relative to control
Summary of the method: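 Enzyme: thioredoxin-fused AAC(6′)-Ib, arabinose-induced in E. coli, partially purified by DEAE ion exchange. Reaction: 20 mM Tris pH 7.5, 0.2 mM DTNB, 50 μM acetyl CoA, 18 μM kanamycin A, compound at 100 μM in 10% DMSO. Mix held 10 min at room temperature before enzyme added. CoA–SH release read at 412 nm. Percent inhibition from initial velocities versus no-compound reactions; mean of three experiments.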

Which inhibition does the source give for `O=C1c2cccc3cccc(c23)C(=O)N1CCCc1nc2sc3c(c2c(=O)[nH]1)CCCC3` here?
Its inhibition is 0%.

For `c1ccc2oc(-c3nn4c(-c5ccncc5)nnc4s3)cc2c1`, which inhibition is on record?
The inhibition was 0%.

For `Cc1ccc2nc(-c3ccc(Cl)c(NC(=S)NC(=O)c4ccccc4C)c3)oc2c1`, which inhibition is on record?
The inhibition was 0%.

Which inhibition does the source give for `O=C(c1ccc(N2CCCCC2)cc1)N1CCC2c3ccccc3NC2[C@@H]1c1ccccn1` (some centres not stated) here?
Its inhibition is 0%.

With `O=C(CSc1nnnn1-c1ccccc1)Nc1ccc(-c2ccc([N+](=O)[O-])cc2)cc1` as the compound, how does the inhibition read?
Its inhibition is 0%.

Which inhibition does the source give for `Brc1ccc2nc(Nc3cccc4ccccc34)nc(-c3ccccc3)c2c1` here?
The inhibition was 0%.

With `CC(C)(C)NC(=O)c1cccc(NC(=O)c2ccc3c(c2)C(=O)N(Cc2ccncc2)C3=O)c1` as the compound, how does the inhibition read?
The inhibition was 0%.

With `COc1cc(/C=C2\C(=O)NC(=S)N(c3ccccc3)C2=O)ccc1OCc1ccc(C(=O)O)cc1` as the compound, how does the inhibition read?
The inhibition was 0%.

For `O=C(Nc1ccc(Oc2cccnc2)cc1)[C@@H]1CCCCN1Cc1ccc2c(c1)CCO2`, which inhibition is on record?
The inhibition was 0%.

Which inhibition does the source give for `O=C(c1cc(-c2ccccc2Cl)nc2ccccc12)N1CCN(Cc2ccc3c(c2)OCO3)CC1` here?
Its inhibition is 0%.

Which inhibition does the source give for `O=C(OCc1ccc(S(=O)(=O)c2ccccc2)cc1)c1ccc2c(c1)-c1ccccc1C2=O` here?
Its inhibition is 0%.

For `Cc1ccccc1Nc1nnc(-c2ccc(C(=O)NCCO)cc2)c2ccccc12`, which inhibition is on record?
Its inhibition is 0%.

Which inhibition does the source give for `Cc1ccc(-c2cc(C(=O)NCc3ccc(S(N)(=O)=O)cc3)c3ccccc3n2)cc1C` here?
Its inhibition is 0%.

For `O=C(CSc1nc2ccccc2c(=O)n1Cc1ccccc1)c1cc2ccccc2o1`, which inhibition is on record?
Its inhibition is 0%.

For `CC[C@H](C1=NN2C(=N)/C(=C\c3ccc(-c4cccc(C(=O)O)c4)o3)C(=O)N=C2S1)c1ccccc1`, which inhibition is on record?
Its inhibition is 0%.

Which inhibition does the source give for `Cc1cc(C)c2nc(Nc3nc(C)cc(-c4ccccc4)n3)nc(C)c2c1` here?
The inhibition was 0%.

With `Cc1c(C(=O)Nc2ccc3c(c2)Cc2ccccc2-3)cccc1[N+](=O)[O-]` as the compound, how does the inhibition read?
The inhibition was 0%.

With `Cc1ccc2nc(N3C(=O)c4cccc5cccc(c45)C3=O)sc2c1` as the compound, how does the inhibition read?
Its inhibition is 0%.

Which inhibition does the source give for `COC(=O)c1ccc(N2C(=O)NC(=O)/C(=C\c3ccccc3OCc3ccc(C(=O)O)cc3)C2=O)cc1` here?
Its inhibition is 0%.

For `O=C(c1ccc2c3c(cccc13)CC2)[C@H]1CCCN(C(=O)c2cn3ccccc3n2)C1`, which inhibition is on record?
Its inhibition is 0%.

With `Cc1ccc(N2C(=O)NC(=O)/C(=C\c3ccc(-c4ccccc4C(=O)O)o3)C2=O)cc1` as the compound, how does the inhibition read?
The inhibition was 0%.

Which inhibition does the source give for `Cc1ccc(NC(=O)COc2ccc3c4c(c(=O)oc3c2)CCCCC4)cc1` here?
Its inhibition is 0%.

With `Cn1c(SCC(=O)Nc2cccc3ccccc23)nnc1-c1ccc(F)cc1` as the compound, how does the inhibition read?
Its inhibition is 0%.

Which inhibition does the source give for `Cc1ccc2c(c1)CCCN2C(=O)c1cc(-c2ccc3c(c2)OCO3)nc2ccccc12` here?
Its inhibition is 10%.

Which inhibition does the source give for `O=C1C(=Cc2ccco2)C(=O)N(c2ccccc2)C(=O)N1c1ccccc1` here?
Its inhibition is 0%.

For `O=C(/C=C/c1cccc2ccccc12)N1CCN(CCN2C(=O)c3cccc4cccc(c34)C2=O)CC1`, which inhibition is on record?
The inhibition was 0%.

With `O=C1C(=Cc2ccc(-c3ccccc3Cl)o2)C(=O)N(c2ccccc2)C(=S)N1c1ccccc1` as the compound, how does the inhibition read?
Its inhibition is 0%.

With `S=C(N/N=C1/CCCc2c1[nH]c1ccc(C3CCCCC3)cc21)Nc1ccccc1` as the compound, how does the inhibition read?
Its inhibition is 0%.

Which inhibition does the source give for `COc1cccc(Nc2nc(C3(C)CC4(CC(C)OC4=O)C(=O)O3)cs2)c1` (configuration not stated) here?
The inhibition was 0%.

With `O=c1oc2ccc(Br)cc2cc1C1=Nn2c(nc3ccccc3c2=O)SC1` as the compound, how does the inhibition read?
Its inhibition is 0%.

For `O=C(c1ccc2nc(C3CC3)oc2c1)N1CCC(CCc2ccccc2)CC1`, which inhibition is on record?
Its inhibition is 0%.

With `Cc1nc(N/N=C/c2ccc(OC(=O)c3cccnc3)cc2)c2c3c(sc2n1)CCCC3` as the compound, how does the inhibition read?
Its inhibition is 0%.

With `Cc1ccc(C(=O)COc2cccc(N3C(=O)[C@@H]4[C@H]5CC[C@H](C5)[C@@H]4C3=O)c2)cc1C` as the compound, how does the inhibition read?
Its inhibition is 0%.

With `O=C(NC(=S)Nc1ccc2c3c(oc2c1)CCCC3)c1ccc2c(c1)OCO2` as the compound, how does the inhibition read?
The inhibition was 0%.

With `O=c1[nH]c(-c2cccc(OCc3ccccc3)c2)nc2sc3c(c12)CCCC3` as the compound, how does the inhibition read?
The inhibition was 0%.

With `O=C1NC(=O)N(c2ccc(F)cc2)C(=O)/C1=C/c1cc(Cl)ccc1OCc1ccc(C(=O)O)cc1` as the compound, how does the inhibition read?
The inhibition was 0%.

For `O=C1NC(=O)N(c2ccc3c(c2)OCO3)C(=O)/C1=C/c1ccc(-c2ccc(F)cc2)o1`, which inhibition is on record?
Its inhibition is 0%.

Which inhibition does the source give for `Cc1ccc(C(=O)O)cc1NC(=S)NC(=O)c1cccc2c(Br)cccc12` here?
Its inhibition is 0%.

With `Cc1cccc(C)c1NC(=O)COc1ccc2c3c(c(=O)oc2c1)CCCCC3` as the compound, how does the inhibition read?
Its inhibition is 0%.

Which inhibition does the source give for `Cc1c(O)cccc1C(=O)N1CCC[C@@H]1c1nc(-c2ccccc2)no1` here?
The inhibition was 0%.

For `O=C(c1cc(-c2ccc3c(c2)OCO3)nc2ccccc12)N1CCN(c2ccccc2F)CC1`, which inhibition is on record?
The inhibition was 0%.

For `O=C1C(=Cc2ccc(-c3ccc(Cl)cc3[N+](=O)[O-])o2)C(=O)N(c2ccccc2)C(=S)N1c1ccccc1`, which inhibition is on record?
Its inhibition is 0%.

Which inhibition does the source give for `Cc1ccc(N2C(=O)C[C@@H](N3CCN(c4nc5ccccc5s4)CC3)C2=O)c(C)c1` here?
Its inhibition is 0%.

For `Cc1ccc(-c2csc(NC(=S)NC(=O)c3ccccc3Br)n2)cc1`, which inhibition is on record?
The inhibition was 0%.

With `Cc1ccnc(Nc2nc(-c3ccc4ccccc4c3)cs2)c1` as the compound, how does the inhibition read?
The inhibition was 0%.

With `O=C(c1cccc([N+](=O)[O-])c1)c1ccc2c(c1)C(=O)N(c1cccc(-c3nc4ccccc4o3)c1)C2=O` as the compound, how does the inhibition read?
The inhibition was 0%.

Which inhibition does the source give for `COc1ccc(F)cc1C(=O)C1CCCN(C(=O)c2ccc(Cn3cnnn3)cc2)C1` (configuration not stated) here?
The inhibition was 0%.

Which inhibition does the source give for `O=C(Nc1ccccc1N1CCCCC1)c1cccc(-c2cc3ccccc3oc2=O)c1` here?
The inhibition was 0%.

For `N#Cc1cccc(Oc2ccc(-c3nc4ccccc4nc3-c3ccccc3)cc2)c1C#N`, which inhibition is on record?
Its inhibition is 0%.

For `O=C(O)c1ccc2c(c1Nc1cccc3c1C(=O)c1ccccc1C3=O)C(=O)c1ccccc1C2=O`, which inhibition is on record?
Its inhibition is 0%.

For `O=C(NC1CCCc2c1cnn2-c1ccccc1F)c1ccc(-n2ccnc2)cc1` (configuration not stated), which inhibition is on record?
Its inhibition is 15%.

Which inhibition does the source give for `O=C(Nc1ccc2c(c1)C(=O)c1ccccc1C2=O)c1cccc([N+](=O)[O-])c1` here?
Its inhibition is 0%.

For `CC(C)(NC(=O)CCn1ccc(=O)[nH]c1=O)c1cccc2ccccc12`, which inhibition is on record?
The inhibition was 0%.

For `CCc1ccc(-c2nc3ccccc3c(C(=O)Nc3ccc(C(=O)N4CCCC4)cc3)c2C)cc1`, which inhibition is on record?
Its inhibition is 0%.

For `Cc1ccc(NC(=O)c2ccccc2N2C(=O)[C@@H]3[C@@H]4C=C[C@@H]([C@H]5C[C@@H]45)[C@@H]3C2=O)cc1C`, which inhibition is on record?
Its inhibition is 0%.

Which inhibition does the source give for `O=C1[C@@H]2[C@H](C(=O)N1/N=C/c1ccccc1OCc1ccc(Cl)cc1)[C@@H]1C=C[C@H]2C1` here?
Its inhibition is 12%.

With `O=C(NCc1ccc(-c2nc3ccccc3o2)cc1)c1cccc(-c2cc3ccccc3oc2=O)c1` as the compound, how does the inhibition read?
Its inhibition is 0%.

Which inhibition does the source give for `Cc1ccc2nc(NC(=S)NC(=O)c3oc4ccccc4c3C)sc2c1` here?
The inhibition was 0%.

Which inhibition does the source give for `NC(=O)c1c(NC(=O)c2cc(-c3ccc4c(c3)OCO4)nc3ccccc23)sc2c1CCCCCC2` here?
The inhibition was 0%.

With `O=C1NCCN(Cc2cccc(F)c2F)[C@H]1CC(=O)N1CCc2c([nH]c3ccccc23)C1` as the compound, how does the inhibition read?
The inhibition was 0%.

Which inhibition does the source give for `O=C(Nc1ccccc1)c1ccccc1/N=C/c1ccc(/C=N/c2ccccc2C(=O)Nc2ccccc2)cc1` here?
Its inhibition is 0%.

With `O=C1C(=Cc2ccc(-c3ccccc3[N+](=O)[O-])o2)C(=O)N(c2ccccc2)C(=S)N1c1ccccc1` as the compound, how does the inhibition read?
The inhibition was 0%.

For `CN1C(=O)c2ccc(NC(=O)[C@H]3CC(=O)N(c4ccccc4)C3)cc2C1=O`, which inhibition is on record?
Its inhibition is 0%.

For `Cc1ncc(CNC2CCCc3nc(-c4ccccc4)ncc32)n1C` (configuration not stated), which inhibition is on record?
The inhibition was 0%.

For `Cc1ccc(S(=O)(=O)Nc2cc3c(c4ccccc24)O[C@]2(C3)N(C)c3ccccc3C2(C)C)c(C)c1`, which inhibition is on record?
The inhibition was 0%.

Which inhibition does the source give for `Cc1nn(Cc2ccc(F)cc2)c(C)c1NC(=O)c1cc(-c2ccc(F)cc2)on1` here?
The inhibition was 0%.

Which inhibition does the source give for `O=C(NC(=S)Nc1nc(-c2cccc3ccccc23)cs1)c1ccc2c(c1)OCCO2` here?
Its inhibition is 0%.
